HNF4A DNA FP: change in binding of human HNF4A to DNA, primary screen, biochemical, fluorescence polarization, FITC-DNA. activity change, % at 10 µM. actives 0.3% (n = 360,000). 1 h; in the data active = activity change above about 30%, passing the limit was not always enough
IDE act: human IDE activators in live cells, primary screen, fluorescence polarization, HEK cells, FAbeta-B substrate; Insulin-degrading enzyme (Homo sapiens), P14735; actives 0.073% (n = 340,000); activation, % at 5.96 µM; FAbeta-B cleavage; 0% vehicle, 100% cell-free pure enzyme wells; AID 493087, 2011;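 active = activation above the mean of all tested compounds plus 3 SD, set per screening campaign, cut at about 17% in these data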
IDE cell inh: human IDE inhibitors in live cells, primary screen, fluorescence polarization, HEK cells, FAbetaB substrate; Insulin-degrading enzyme (Homo sapiens), P14735; FAbetaB cleavage; inhibition, % at 5.59 µM; actives 0.41% (n = 320,000);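 active = percent inhibition above the average of all tested compounds plus 3 SD, set per screening campaign, cut at about 16% in these data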;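 also: IDE supplied by intact live HEK cells; FP after avidin binding of uncleaved biotin substrate so inhibition keeps polarization high; 0% = DMSO wells and 100% = 60 µM reference IDE inhibitor Ii1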
TPT1 inhibitor: Candida albicans TPT1 enzyme inhibitors, primary screen, biochemical, fluorescence polarization; tRNA 2'-phosphotransferase TPT1 (Candida albicans SC5314); recombinant caTPT1, FP RNA substrate dephosphorylation; inhibition, % at 5 µM; actives 0.81% (n = 300,000); AID 1962, 2009;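 active = inhibition above the mean of all tested compounds plus 3 SD, set per screening campaign, cut at about 24% in these data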;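 also: plate controls were DMSO alone for no effect and ferristatin control at 100 nM for full effect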
TbMetRS inhib: T. brucei MetRS inhibitors, primary screen, biochemical, luminescence | methionyl-tRNA synthetase (Trypanosoma brucei brucei) | purified T. brucei MetRS, ATP depletion, Kinase-Glo luminescence | inhibition, % at 11.9 µM | actives 0.4% (n = 360,000) | AID 624268, 2012;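 active = inhibition above a per-plate cutoff of the control wells' mean inhibition plus 3 SD, cut at about 5.5% in these data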;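 also: 0% = DMSO wells median and 100% = median of wells with control inhibitor compound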
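Measured by: Kinase-Glo luciferase luminescence reporting remaining unconsumed ATP. Material: purified T. brucei MetRS enzyme. Doses: 11.9 µM compound single dose, 0.9% DMSO. Medium: HEPES buffer containing pyrophosphatase, BSA, spermine, DTT. Times: 15 min preincubation, 2 h reaction, all 25 °C. Reagent: methionine, ATP and bulk E. coli tRNA.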
CSN deneddyl inh: inhibitors of CSN-mediated cullin deneddylation, primary screen, biochemical, fluorescence polarization, uHTS; COP9 signalosome complex subunit 5 (Homo sapiens), Q92905; Purified CSN, SCF-Nedd8-OG deneddylation; inhibition, % at 12.5 µM; actives 0.38% (n = 360,000); AID 651999, 2013;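 active = pattern-corrected inhibition above about 35%, with an unprinted fluorescence ratio check between 0.5 and 1.5, limit read from the data, passing the limit was not always enough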;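 also: 0% = enzyme with substrate and 100% = substrate without enzyme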
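Schedule: reaction 90 min, room temperature / Assay system: HEK293T-derived human Csn5 enzyme / Input: Csn5 at 0.24 nM final / Measure: inhibition of Csn5 cleavage, % / Control set: substrate-only high control, full reaction low control / Technique: fluorescence polarization of the substrate / Buffer or medium: Tris/NaCl/DTT buffer, pH 7.5 / Reagent: SCFSkp2-Nedd8OG substrate at 10 nM final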
caTPT1 confirm: Candida albicans TPT1 inhibitors, confirmation, biochemical, fluorescence polarization, triplicate. shares compounds with TPT1 inhibitor. recombinant caTPT1, RNase T1 coupled. inhibition, % at 5 µM. actives 74% (n = 2,400). AID 2149, 2009;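 active = inhibition above the primary screen limit, the mean inhibition of all tested compounds plus 3 SD, cut at about 25% in these data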
RNase T1 inh: RNase T1 inhibitors, counter-screen for TPT1 inhibitor project, biochemical, fluorescence polarization. shares compounds with TPT1 inhibitor. inhibition, % at 5 µM. actives 83% (n = 2,400). AID 2153, 2009. RNase T1 cleavage, 1536-well;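 active = inhibition above the solvent-only control well mean plus 3 SD, limit set per screening run, cut at about 23% in these data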;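 also: plate controls were DMSO wells with enzyme for no effect and wells without RNase T1 for full effect; inhibitors block cleavage so intact labeled substrate keeps polarization high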
IDE cell inh cf: human IDE inhibitors in live cells, confirmation, fluorescence polarization, HEK cells, FAbetaB substrate | actives 51% (n = 1,200) | inhibition, % at 5.59 µM | FAbetaB cleavage | shares compounds with IDE cell inh | AID 435028, 2010;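 active = mean inhibition across triplicate wells above the cutoff set by the earlier primary insulin-degrading enzyme screen, cut at about 16% in these data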;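 also: 0% = DMSO wells and 100% = 60 µM reference IDE inhibitor Ii1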
HEK293 tox: cytotoxicity in HEK cells, cytotoxicity control for IDE inhibitor project, cell-based, luminescence; HEK293 cytotoxicity, ATP luminescence; AID 449730, 2010; actives 28% (n = 1,200); inhibition, % at 5.59 µM; shares compounds with IDE cell inh; in the data active = inhibition above about 22%;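 also: 0% = vehicle wells and 100% = reference cytotoxic drug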
Tb MetRS conf: T. brucei MetRS inhibitors, confirmation, biochemical, luminescence | shares compounds with TbMetRS inhib | T. brucei MetRS enzyme, luminescence (ATP depletion) | inhibition, % at 11.9 µM | actives 93% (n = 1,400); in the data active = inhibition above about 7%
Jurkat tox: Jurkat T cell cytotoxicity, cytotoxicity control for T. brucei MetRS inhibitor project, luminescence, high throughput; actives 12% (n = 1,400); Jurkat cells viability, ATP luminescence; shares compounds with TbMetRS inhib; inhibition, % at 8.3 µM; in the data active = inhibition above about 15%;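 also: 0% = vehicle and 100% = reference inhibitor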
TbMetRS FP orth: T. brucei MetRS inhibitors, orthogonal assay for T. brucei MetRS inhibitor project, biochemical, fluorescence polarization. shares compounds with TbMetRS inhib. purified T. brucei MetRS. inhibition, % at 11.9 µM. actives 44% (n = 1,400); in the data active = inhibition above about 17%;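 also: 0% = vehicle wells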
CSN5 deneddyl: Csn5 deneddylation inhibitors, confirmation, biochemical, fluorescence polarization, single concentration, SCF-Nedd8OG substrate; inhibition, % at 16.6 µM; AID 720654, 2013; actives 62% (n = 540); shares compounds with CSN deneddyl inh; Csn5 deneddylation of SCF-Nedd8OG, 90 min; in the data active = inhibition above about 50%;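 also: 0% = DMSO with enzyme and 100% = no enzyme wells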
MMP2 cntr CSN: MMP-2 protease inhibition counter-screen, confirmation, counter-screen for CSN deneddylation inhibitor project, biochemical, fluorescence, single concentration | AID 720655, 2013 | inhibition, % at 16.6 µM | actives 33% (n = 540) | recombinant MMP-2, FRET substrate fluorescence, 60 min | shares compounds with CSN deneddyl inh;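 active = corrected plate-normalized z-score of 5 or more, or -5 or less, or inhibition of 15% or more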;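 also: plate controls were DMSO wells with enzyme for no effect and buffer wells lacking MMP-2 for full effect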
Target sequence (P08253 whole entry, looked up): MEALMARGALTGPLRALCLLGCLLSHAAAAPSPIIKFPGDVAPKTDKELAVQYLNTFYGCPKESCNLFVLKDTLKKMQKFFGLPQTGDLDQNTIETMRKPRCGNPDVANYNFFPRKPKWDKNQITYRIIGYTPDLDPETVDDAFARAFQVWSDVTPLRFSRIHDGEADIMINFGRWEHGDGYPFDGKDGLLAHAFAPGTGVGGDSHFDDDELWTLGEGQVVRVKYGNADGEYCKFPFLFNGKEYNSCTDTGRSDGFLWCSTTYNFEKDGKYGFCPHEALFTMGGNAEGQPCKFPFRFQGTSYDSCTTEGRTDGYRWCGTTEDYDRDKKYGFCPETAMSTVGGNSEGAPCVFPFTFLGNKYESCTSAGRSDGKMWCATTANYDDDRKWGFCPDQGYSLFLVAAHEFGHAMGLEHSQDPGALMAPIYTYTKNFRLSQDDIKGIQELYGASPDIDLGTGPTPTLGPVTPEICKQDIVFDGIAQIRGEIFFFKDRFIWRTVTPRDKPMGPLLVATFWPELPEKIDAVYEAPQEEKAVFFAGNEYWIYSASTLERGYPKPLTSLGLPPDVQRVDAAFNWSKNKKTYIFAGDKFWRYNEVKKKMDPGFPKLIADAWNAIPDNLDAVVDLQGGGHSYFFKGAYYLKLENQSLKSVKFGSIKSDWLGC
Thrombin cntr: thrombin (bovine) inhibition, counter-screen for CSN hits; shares compounds with CSN deneddyl inh; bovine thrombin cleavage of Ub4-pepOG, fluorescence polarization; actives 49% (n = 540); inhibition, % at 16.6 µM;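 active = inhibition at or above a set limit, with a fluorescence interference ratio between 0.5 and a set maximum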
* hit, by the source's call; . = not tested or not shown; + = active, no number. Most compounds without a hit are left out; they make up all but 1.7% or so of the library.

SMILES	HNF4A DNA FP	IDE act	IDE cell inh	TPT1 inhibitor	TbMetRS inhib	CSN deneddyl inh	caTPT1 confirm	RNase T1 inh	CSN5 deneddyl	MMP2 cntr CSN	Thrombin cntr	others
Cc1ccc(N=Cc2sc(O)c3ccccc23)cc1	77	-24	36*	142*	1	40*	111*	109*	82*	-10	57*	IDE cell inh cf=57*;HEK293 tox=11
Cc1cc(/C=C2\SC(=S)N(C)C2=O)c(C)n1-c1ccccc1O	84	-47	27*	147*	0	39*	147*	142*	63*	-3	37*	IDE cell inh cf=29*;HEK293 tox=47*
Cc1ncc(CN2CCCC(C(=O)Nc3ccc(-c4cscn4)cc3)C2)cn1 (stereo not given)	-1	1	2	6	-1	2	.	.	.	.	.
Cc1n[nH]c(=S)n1/N=C/c1cccc(OCc2ccccc2)c1	2	6	-2	-1	0	-4	.	.	.	.	.
COC1=CC(=Cc2c(N)n3nc(CC(=O)N4CCCCC4)sc3nc2=O)C=C(OC)C1=O	38*	-79	41*	31*	0	78*	112*	110*	34	-11	74*	IDE cell inh cf=26*;HEK293 tox=5
Cc1ccc(SCc2cc(=O)c3c(=O)n(-c4ccccc4)[nH]c3[nH]2)cc1	-4	7	6	-4	-1	5	.	.	.	.	.
CC(C)CC[n+]1ccccc1/C=C/c1ccc(N(C)C)cc1	55*	-12	37*	44*	-1	38*	49*	58*	88*	-58*	11	IDE cell inh cf=69*;HEK293 tox=101*
O=S(=O)(Nc1cc2nc3ccccc3nc2n1Cc1ccccc1)c1ccc(Cl)cc1	-6	-13	9	44*	32*	70*	39*	51*	77*	-7	3	Tb MetRS conf=96*;Jurkat tox=2;TbMetRS FP orth=76*
COc1ccc(C2=CC(c3ccc(F)cc3)n3nnnc3N2)cc1 (stereo not given)	5	-2	10	0	-1	6	.	.	.	.	.
CC1CCCN(C(=O)COC(=O)C2=COCCO2)C1 (stereo not given)	-3	3	3	.	0	-2	.	.	.	.	.
Cc1cc(/C=C2\SC(=S)N(C)C2=O)c(C)n1-c1ccc(O)cc1	79*	-20	15	120*	0	51*	129*	129*	181*	5	62*
N=C1/C(=C\c2ccc(-c3cccc(C(=O)O)c3)o2)C(=O)N=C2SC=C(c3ccccc3)N12	-6	-2	7	66*	0	64*	82*	92*	.	16*	29*
O=[N+]([O-])c1cccc(C=NNc2ccccc2)c1	-3	5	.	.	0	-1	.	.	.	.	.
Cc1ccc(N(CCC#N)C(=O)COC(=O)c2ccccn2)cc1	0	1	-1	-3	0	1	.	.	.	.	.
CC(C)N1CCc2c(sc(NC(=O)c3ccc4ccccc4c3)c2C(N)=O)C1	63*	-14	11	96*	0	57*	90*	96*	+	1	48*
Cc1nc(-n2[nH]c3c(c2=O)CCCC3)[nH]c(=O)c1Cc1ccccc1	44*	3	3	122*	0	52*	65*	77*	80*	-4	49*
CCn1c(CC(=O)Nc2ccccc2Cl)nnc1SCC(=O)NC1CCCC1	0	6	-3	2	-1	-1	.	.	.	.	.
O=[N+]([O-])c1ccc(NN=C(Oc2ccccc2)c2ccc([N+](=O)[O-])cc2)cc1	23	.	.	.	0	7	.	.	.	.	.
Cc1cc(/C=N/Nc2ccc([N+](=O)[O-])cn2)c(C)n1-c1ccc(C(=O)O)cc1	16	-7	5	54*	0	53*	68*	79*	90*	13	2
CCOC(=O)C1=C(C)N=c2s/c(=C\c3ccc(OCC(=O)O)cc3)c(=O)n2C1c1ccc(Cl)cc1 (stereo not given)	6	-9	.	.	1	32	.	.	.	.	.
